The source of these data is ChEMBL document CHEMBL1146549, “Five new cassane diterpenes from Myrospermum frutescens with activity against Trypanosoma cruzi” (J Nat Prod, 2003).

Assay [1] concerns Trypanosoma cruzi. Put plainly: Antitrypanosomal activity against Trypanosoma cruzi epimastigotes after 3 days. Format: functional, organism-based. As to conditions: 72 h. A digest of the protocol:
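Recombinant epimastigotes grown in LIT medium with 10% calf serum at 28 °C, seeded at 1 × 10^5/mL with test compounds. After 3 days, CPRG and Nonidet P-40 added as in the intracellular assay, OD 570 nm. Amphotericin B as positive control. IC50 derived as in the intracellular assay.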

The subject of assay [2] is HFF. Put plainly: Cytotoxicity against HFF after 3 days by MTT assay. Format: cell-based. As to conditions: Homo sapiens, 72 h. A digest of the protocol:
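Primary human foreskin fibroblasts adhered to 96-well plates, exposed to compounds, and viability assessed by MTT reduction after 3 days at 37 °C in CO2. IC50 derived as in the intracellular assay.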
Background: Tetrazolium assays rely on reduction of a dye to a coloured formazan, in cell work by metabolically active cells.

Assay [3] deals with Trypanosoma cruzi. Put plainly: Antitrypanosomal activity against Trypanosoma cruzi Tulahuen clone C4 trypomastigotes in HFF after 7 days by beta-galactosidase reporter gene assay. The class given is functional, organism-based. Particulars: 168 h. The procedure, abridged:
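HFF seeded at 1 × 10^3/well in RPMI-1640 without phenol red plus 10% fetal calf serum, overnight. βGal-expressing trypomastigotes added at 1 × 10^3/well, overnight, then serial dilutions (final 50, 10, 2 µg/mL). DMSO ≤0.1% final; vehicle control. Read at 7 days post-infection: CPRG 100 µM, Nonidet P-40 0.1% final, 4-6 h at 37 °C, OD 570 nm. Duplicates, ≥3 experiments, SD.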
On the technique in general: Reporter assays use an easily measured gene product as a stand-in for the process of interest.

Assay [4] is described as follows: Ratio of IC50 for HFF to IC50 for Trypanosoma cruzi epimastigotes.
A short description of assay [5]: Ratio of IC50 for HFF to IC50 for Trypanosoma cruzi Tulahuen clone C4 trypomastigotes.

In assay [1], `C=CC1=C(C)[C@@H]2CC[C@H]3[C@@](COC(C)=O)(C(=O)O)CCC[C@]3(C)[C@H]2CC1` yielded an IC50 of 104 µM.

`C[C@@H]1[C@H](O)[C@@H](C)/C=C/C=C/C=C/C=C/C=C/C=C/C=C/[C@H](O[C@@H]2O[C@H](C)[C@@H](O)[C@H](N)[C@@H]2O)C[C@@H]2O[C@](O)(C[C@@H](O)C[C@@H](O)[C@H](O)CC[C@@H](O)C[C@@H](O)CC(=O)O[C@H]1C)C[C@H](O)[C@H]2C(=O)O` [AMPHOTERICIN B] registered a 50% inhibitory concentration (IC50) in assay [1] of 1 µM.

Consider `C=C[C@@]1(O)CC[C@H]2[C@@H](C[C@@H](O)[C@H]3[C@](C)(COC(C)=O)CCC[C@]23C)C1=C`, for which the values for the IC50 in assay [2], in assay [3] and in assay [1] were 124 µM, 35.8 µM and 16.5 µM, respectively.

On to `C=CC1=C(C)[C@@H]2C[C@@H](O)[C@H]3[C@](C)(COC(C)=O)CCC[C@]3(C)[C@H]2CC1`, for which the Ratio IC50 in assay [4] is 10. The half-inhibitory concentration (IC50) in assay [2] was determined as 118 µM; in assay [3] it was 25.9 µM; in assay [1] it was 11.5 µM.

Turning to `C=CC1=C(C)[C@@H]2CC[C@H]3[C@](C)(CO)CCC[C@]3(C)[C@H]2CC1`, the IC50 in assay [2] is 149 µM; in assay [3], 17.4 µM; in assay [1] it was 48.6 µM. The Ratio IC50 in assay [5] turned out to be 9.

As for `CC1CS(=O)(=O)CCN1/N=C/c1ccc([N+](=O)[O-])o1` (stereo not given) [NIFURTIMOX], the IC50 in assay [3] was found to be 11 µM.

For `C=CC1=C(C)[C@@H]2C[C@@H](O)[C@H]3[C@](C)(CO)CCC[C@]3(C)[C@H]2CC1`, the concentration for half-maximal inhibition (IC50) in assay [2] was 148 µM; in assay [3], 16.6 µM; in assay [1], 56 µM. Moreover, in assay [5], the Ratio IC50 is 9.

For the compound `C=CC1=C(C)[C@@H]2C[C@@H](OC(C)=O)[C@H]3[C@](C)(COC(C)=O)CCC[C@]3(C)[C@H]2CC1`, inhibition in assay [1] was half-maximal at 59 µM (IC50).

Compound `C=CC1=C(C)[C@@H]2CC(=O)[C@H]3[C@](C)(CO)CCC[C@]3(C)[C@H]2CC1` had an IC50 in assay [1] of 36 µM.

As a reminder, the IC50 is the point on the concentration scale where inhibition reaches its midpoint. Lower therefore signals greater potency in that assay.
